Measured values reported in ChEMBL document CHEMBL1138110, “Microwave-assisted synthesis of N-alkylated benzotriazole derivatives: antimicrobial studies” (2006).
Structures can show the parent of a compound that is named as a salt.

Legend:
[1] = system: Trichoderma; assay: Antifungal activity against Trichoderma species by disk diffusion method at 25 ug/disk; assay type: functional; conditions: read-out: IZ
How it was run: (§1)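 Fungi kept on potato dextrose agar at 28 °C; conidia scraped from 5–15 day PDA cultures into distilled water, filtered through sterile cotton, resuspended, adjusted by hemocytometer to about 10^6 CFU/mL. Paper disks bore 25 µg compound, 10 µg nystatin reference, or DMSO alone. Plates at 4 °C ≥2 h, then 28 °C; zone diameter (mm) read at 48 h; mean of three determinations.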

[2] = system: Bacillus subtilis; assay: Antibacterial activity against Bacillus subtilis by disk diffusion method at 25 ug/disk; assay type: functional; conditions: read-out: IZ
How it was run: (§2)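 Bacteria kept on LB agar, grown in LB broth, spun 10,000 rpm 5 min, pellet taken up in double-distilled water, density set by hemocytometer to about 10^4 CFU/mL for plate inoculation. Paper disks carried 25 µg test compound or 10 µg streptomycin/tetracycline reference; DMSO-only disks as negative control. Plates held at 4 °C ≥2 h, then 28 °C; inhibition zone diameter (mm) read at 24 h; mean of three determinations.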

[3] = system: Aspergillus flavus; assay: Antifungal activity against Aspergillus flavus by disk diffusion method at 25 ug/disk; assay type: functional; conditions: read-out: IZ; how it was run: as §1
[4] = system: Xanthomonas campestris; assay: Antibacterial activity against Xanthomonas campestris pvs by disk diffusion method at 25 ug/disk; assay type: functional; conditions: read-out: IZ; how it was run: as §2
[5] = system: Aspergillus niger; assay: Antifungal activity against Aspergillus niger by disk diffusion method at 25 ug/disk; assay type: functional; conditions: read-out: IZ; how it was run: as §1
[6] = system: Fusarium verticillioides; assay: Antifungal activity against Fusarium moniliforme by disk diffusion method at 25 ug/disk; assay type: functional; conditions: read-out: IZ; how it was run: as §1
[7] = system: Pseudomonas fluorescens; assay: Antibacterial activity against Pseudomonas fluorescens by disk diffusion method at 25 ug/disk; assay type: functional; conditions: read-out: IZ; how it was run: as §2
[8] = system: Escherichia coli; assay: Antibacterial activity against Escherichia coli by disk diffusion method at 25 ug/disk; assay type: functional; conditions: read-out: IZ; how it was run: as §2
[9] = system: Fusarium oxysporum; assay: Antifungal activity against Fusarium oxysporum by disk diffusion method at 25 ug/disk; assay type: functional; conditions: read-out: IZ; how it was run: as §1
[10] = system: Xanthomonas oryzae; assay: Antibacterial activity against Xanthomonas oryzae by disk diffusion method at 25 ug/disk; assay type: functional; conditions: read-out: IZ
[11] = system: Aspergillus niger; assay: Antifungal activity against Aspergillus niger by disk diffusion method at 10 ug/disk; assay type: functional, organism-based
How it was run: (§3)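 Fungi kept on potato dextrose agar at 28 °C. Conidia scraped from 5–15 day PDA cultures into water, cotton-filtered, and adjusted by hemocytometer to ~10^6 CFU/mL. Disks carried 10 µg; DMSO-only disks as negative control. Plates held at 4 °C ≥2 h, then 28 °C; inhibition zone diameter (mm) read after 48 h. Mean of three determinations.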

[12] = system: Aspergillus flavus; assay: Antifungal activity against Aspergillus flavus by disk diffusion method at 10 ug/disk; assay type: functional, organism-based; how it was run: as §3
[13] = system: Trichoderma; assay: Antifungal activity against Trichoderma species by disk diffusion method at 10 ug/disk; assay type: functional, organism-based; how it was run: as §3
[14] = system: Fusarium oxysporum; assay: Antifungal activity against Fusarium oxysporum by disk diffusion method at 10 ug/disk; assay type: functional, organism-based; how it was run: as §3
[15] = system: Fusarium verticillioides; assay: Antifungal activity against Fusarium moniliforme by disk diffusion method at 10 ug/disk; assay type: functional, organism-based; how it was run: as §3
[16] = system: Xanthomonas campestris; assay: Antibacterial activity against Xanthomonas campestris pvs by disk diffusion method at 10 ug/disk; assay type: functional; conditions: read-out: IZ
[17] = system: Xanthomonas oryzae; assay: Antibacterial activity against Xanthomonas oryzae by disk diffusion method at 10 ug/disk; assay type: functional; conditions: read-out: IZ
[18] = system: Pseudomonas fluorescens; assay: Antibacterial activity against Pseudomonas fluorescens by disk diffusion method at 10 ug/disk; assay type: functional; conditions: read-out: IZ
[19] = system: Bacillus subtilis; assay: Antibacterial activity against Bacillus subtilis by disk diffusion method at 10 ug/disk; assay type: functional; conditions: read-out: IZ
[20] = system: Escherichia coli; assay: Antibacterial activity against Escherichia coli by disk diffusion method at 10 ug/disk; assay type: functional; conditions: read-out: IZ; how it was run: as §2

Compound	zone of inhibition at 25 µg/disc [1]	zone of inhibition at 25 µg/disc [2]	zone of inhibition at 25 µg/disc [3]	zone of inhibition at 25 µg/disc [4]	zone of inhibition at 25 µg/disc [5]	zone of inhibition at 25 µg/disc [6]	zone of inhibition at 25 µg/disc [7]	zone of inhibition at 25 µg/disc [8]	zone of inhibition at 25 µg/disc [9]	zone of inhibition at 25 µg/disc [10]	inhibition zone (IZ) [11]	inhibition zone (IZ) [12]	inhibition zone (IZ) [13]	inhibition zone (IZ) [14]	inhibition zone (IZ) [15]	zone of inhibition at 10 µg/disc [16]	zone of inhibition at 10 µg/disc [17]	zone of inhibition at 10 µg/disc [18]	zone of inhibition at 10 µg/disc [19]	zone of inhibition at 10 µg/disc [20]
Cc1cc2c(cc1Cn1nnc3ccccc31)OCO2	20 mm	18 mm	19 mm	18 mm	16 mm	18 mm	22 mm	20 mm	22 mm	19 mm										
N#Cc1ccccc1-c1ccc(Cn2nnc3ccccc32)cc1	18 mm	16 mm	17 mm	16 mm	14 mm	17 mm	21 mm	18 mm	20 mm	15 mm										
O=[N+]([O-])c1ccc(Cn2nnc3ccccc32)cc1	11 mm	6 mm	7 mm	4 mm	5 mm	8 mm	8 mm	7 mm	9 mm											
CCCn1nnc2ccccc21	1 mm	6 mm	4 mm	3 mm	5 mm	4 mm	1 mm	4 mm	6 mm	2 mm										
O=C(Cn1nnc2ccccc21)c1ccc(Cl)cc1	2 mm	6 mm	5 mm	4 mm	4 mm	3 mm	3 mm	5 mm	6 mm	2 mm										
NYSTATIN											8 mm	10 mm	16 mm	14 mm	12 mm					
CN(C)[C@@H]1C(O)=C(C(N)=O)C(=O)[C@@]2(O)C(O)=C3C(=O)c4c(O)cccc4[C@@](C)(O)[C@H]3C[C@@H]12 [TETRACYCLINE]																12 mm	11 mm			
CN[C@@H]1[C@H](O[C@H]2[C@H](O[C@H]3[C@H](O)[C@@H](O)[C@H](N=C(N)N)[C@@H](O)[C@@H]3N=C(N)N)O[C@@H](C)[C@]2(O)C=O)O[C@@H](CO)[C@H](O)[C@H]1O [STREPTOMYCIN SULFATE]																		18 mm	12 mm	14 mm
CCCCn1nnc2ccccc21	15 mm	13 mm	11 mm	12 mm	8 mm	12 mm	19 mm	14 mm	14 mm	12 mm										
COc1cc(Br)c(Cn2nnc3ccccc32)cc1OC	16 mm	12 mm	10 mm	12 mm	9 mm	13 mm	18 mm	15 mm	14 mm											
